We go through three compounds from ChEMBL document CHEMBL4680120, “Novel anti-Alzheimer phenol-lipoyl hybrids: Synthesis, physico-chemical characterization, and biological evaluation” (Eur J Med Chem, 2020).

Data set [1] in a line: Solubility of compound in water by HPLC analysis. The class given is physicochemical.
A short description of data set [2]: Stability in simulated gastric fluid at pH 1.2 assessed as relative difference measured after 15 mins in presence of pepsin by HPLC analysis. The class given is ADME. Conditions: isolated protein, pH 1.2, 0.25 h. The method in brief:
(§1)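 Incubation in simulated gastric fluid (pH 1.2, pepsin) or simulated intestinal fluid (pH 6.8, pancreatin). Aliquots deproteinized with ice-cold acetonitrile, centrifuged at 4°C and 12000 rpm for 10 min, filtered, analyzed by HPLC. RD% = (Ci − Cf)/Ci × 100. Stable if RD < 5%. Means of three experiments.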

Data set [3] is described as follows: Stability in simulated gastric fluid at pH 1.2 assessed as relative difference measured after 30 mins in presence of pepsin by HPLC analysis. The class given is ADME. Conditions: isolated protein, pH 1.2, 0.5 h. The essentials: as §1
The nature of data set [4]: Stability in simulated gastric fluid at pH 1.2 assessed as relative difference measured after 60 mins in presence of pepsin by HPLC analysis. Conditions: isolated protein, pH 1.2, 1 h. The class given is ADME. The essentials: as §1
Data set [5] can be described thus: Stability in simulated intestinal fluid at pH 6.8 assessed as relative difference measured after 15 mins in presence of pancreatin by HPLC analysis. The class given is ADME. Conditions: simulated gi fluid, pH 6.8, 0.25 h. The method in brief:
as §1

Data set [6] in a line: Stability in simulated intestinal fluid at pH 6.8 assessed as relative difference measured after 30 mins in presence of pancreatin by HPLC analysis. The class given is ADME. The note with it: simulated gi fluid, pH 6.8, 0.5 h. The essentials:
as §1

Data set [7] in a line: Stability in simulated intestinal fluid at pH 6.8 assessed as relative difference measured after 60 mins in presence of pancreatin by HPLC analysis. The class given is ADME. The note with it: simulated gi fluid, pH 6.8, 1 h. The essentials:
as §1

The nature of data set [8]: Stability in simulated intestinal fluid at pH 6.8 assessed as relative difference measured after 120 mins in presence of pancreatin by HPLC analysis. The class given is ADME. The note with it: simulated gi fluid, pH 6.8, 2 h. The essentials:
as §1

Data set [9] can be described thus: Stability in simulated intestinal fluid at pH 6.8 assessed as relative difference measured after 180 mins in presence of pancreatin by HPLC analysis. The class given is ADME. The note with it: simulated gi fluid, pH 6.8, 3 h. The method in brief:
as §1

Data set [10] in a line: Half life in human plasma by HPLC analysis. The class given is ADME, cell-free. The essentials:
(§2)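 Compound stock added to human plasma pre-warmed to 37°C and diluted with 0.02 M phosphate buffer (pH 7.4) to 80% plasma. 100 μL samples taken over time, quenched with 200 μL cold acetonitrile, centrifuged, and supernatant analyzed by HPLC. t½ and kobs are means of three experiments.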

Data set [11] is described as follows: Stability in human plasma assessed as observed rate constant by HPLC analysis. The class given is ADME, cell-free. The essentials:
as §2

Data set [12] concerns SH-SY5Y. The experiment in a line: Cytotoxicity against human SH-SY5Y cells assessed as reduction in cell viability at 1 to 250 mg/l measured after 48 hrs by MTT assay. The class given is cell-based. Conditions: dose 1-250 mg/L. The essentials: (§3)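 SH-SY5Y cells grown in DMEM/F12 with 10% FBS and differentiated with retinoic acid (10 μM), seeded at 1×10^4 per well and cultured 24 h. Cells were given hybrids at 1–250 mg/L with or without Aβ1-42 (20 μM) for 48 h. MTT (5 mg/mL) added for 4 h at 37°C, DMSO solubilization, read at 570/630 nm. LDH read at 450 nm. Five independent experiments.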
For orientation: Formazan colour is commonly taken as a measure of viable cells.

Data set [13] relates to SH-SY5Y. The experiment in a line: Neuroprotective activity against amyloid beta (1 to 42)-induced toxicity in human SH-SY5Y cells assessed as increase in cell viability at 1 to 250 mg/l measured after 48 hrs by MTT assay. The class given is functional, cell-based. Conditions: dose 1-250 mg/L. The essentials: as §3
Data set [14] concerns SH-SY5Y. The experiment in a line: Neuroprotective activity against amyloid beta (1 to 42)-induced toxicity in human SH-SY5Y cells assessed as increase in cell viability at 1 to 250 mg/l measured after 48 hrs by LDH release assay. The class given is functional, cell-based. Conditions: dose 1-250 mg/L. The method in brief:
as §3
(In general: LDH in the medium is a marker of cell lysis.)

Data set [15] has as its system SH-SY5Y. The experiment in a line: Neuroprotective activity against amyloid beta (1 to 42)-induced apoptosis in human SH-SY5Y cells assessed as early apoptotic cells at IC50 measured after 48 hrs by Annexin-V/Propidium iodide staining based flow cytometry (reference value: 0.74%). The class given is functional.
Data set [16] has as its system SH-SY5Y. Briefly: Neuroprotective activity against amyloid beta (1 to 42)-induced apoptosis in human SH-SY5Y cells assessed as late apoptotic cells at IC50 measured after 48 hrs by Annexin-V/Propidium iodide staining based flow cytometry (reference value: 33.72%). The class given is functional.
Data set [17] relates to SH-SY5Y. The experiment in a line: Neuroprotective activity against amyloid beta (1 to 42)-induced apoptosis in human SH-SY5Y cells assessed as necrotic cells at IC50 measured after 48 hrs by Annexin-V/Propidium iodide staining based flow cytometry (reference value: 6.99%). The class given is functional. A general note: Flow cytometry measures light scatter and fluorescence of single cells or particles in a stream.

In data set [18] the test system is Erythrocyte. Briefly: Antioxidant activity in human RBC assessed as increase in total antioxidant capacity level up to 400 ug/ml measured after 72 hrs relative to control. The class given is functional. Conditions: dose microg/ml <=400.
In data set [19] the test system is Erythrocyte. Briefly: Cytoprotective activity against H2O2-induced oxidative damage in human RBC assessed as increase in cell viability measured after 72 hrs by MTT assay. The class given is functional, cell-based.
For data set [20], the system named is Erythrocyte. The experiment in a line: Cytoprotective activity against H2O2-induced oxidative damage in human RBC assessed as increase in cell viability measured after 72 hrs by LDH release assay. The class given is functional, cell-based. The method in brief: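 Heparinized whole blood cultured with phytohemagglutinin. Cells were co-incubated with 50 or 100 μM hybrid and H2O2 (25 μM). Viability was read by MTT: lymphocytes at 2×10^5 per well, MTT 4 h at 37°C, formazan dissolved in DMSO, absorbance 570 nm. LDH release was measured on 100 μL medium with a commercial kit. Results are relative to untreated control.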

In data set [21] the test system is Erythrocyte. The experiment in a line: Cytoprotective activity against H2O2-induced oxidative damage in human RBC assessed as recovery of H2O2-induced cell death at 50 to 100 uM measured after 72 hrs by MTT assay relative to control. The class given is functional. The note with it: dose 50-100 µM.
Data set [22] has as its system Erythrocyte. Briefly: Cytoprotective activity against H2O2-induced oxidative damage in human RBC assessed as recovery of H2O2-induced cell death at 50 to 100 uM measured after 72 hrs by LDH release assay relative to control. The class given is functional. Conditions: dose 50-100 µM. The method in brief:
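Heparinised human whole blood cultured in phytohemagglutinin-containing chromosome medium and co-incubated with hybrids and H2O2 at 37C for 72 h. LDH released into the culture medium was measured with a commercial kit. Triton X-100 served as positive control, with untreated cultures as reference. Cytoprotection was expressed as viability relative to control.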

Data set [23] deals with Erythrocyte. Briefly: Cytoprotective activity against H2O2-induced oxidative damage in human RBC assessed as restoration of antioxidant activity measured after 72 hrs by TAC assay. The class given is functional, cell-based.
For data set [24], the system named is Erythrocyte. The experiment in a line: Cytoprotective activity against H2O2-induced oxidative damage in human RBC assessed as restoration of antioxidant activity at 50 uM measured after 72 hrs by TAC assay relative to control. The class given is functional.
For data set [25], the system named is Erythrocyte. Briefly: Cytoprotective activity against H2O2-induced oxidative damage in human RBC assessed as restoration of antioxidant activity at 100 uM measured after 72 hrs by TAC assay relative to control. The class given is functional.
Data set [26] is described as follows: Stability in simulated intestinal fluid at pH 6.8 assessed as hydrolysis measured immediately in presence of pancreatin by HPLC analysis. The class given is ADME. Conditions: simulated gi fluid. The method in brief: as §1
The test system of data set [27] is Erythrocyte. The experiment in a line: Cytoprotective activity against H2O2-induced oxidative damage in human RBC assessed as restoration of antioxidant activity at 50 to 100 uM measured after 72 hrs by TAC assay relative to control. The class given is functional. Conditions: dose 50-100 µM.

SMILES strings stand for the structures. Converted amounts (≈) assume the structure as drawn. The source made the active and inactive calls. The calls are words filed in the database; no cut-off is given here.

`COc1ccc(/C=C/C(=O)OCCOCCNC(=O)CCCCC2CCSS2)cc1OC` (centres undefined): the solubility (commonly the concentration that dissolves in the medium under given conditions) in [1] came out at 10 µg/mL (≈ 20.7 µM). The “fold change (FC)” value in data set [2] is 5.6%; in data set [3] it was 7.35%; in data set [4] it was 30.76%; in [5], 12.01%; in data set [6] it was 21.06%; in [7], 27.2%. In addition, the “fold change (FC)” value in [8] is 31.38%; in data set [9], 40.3%. The half-life (usually how long it takes for the measured level to halve) in data set [10] is 1030 min. Further, the K in data set [11] worked out at 0.042 h⁻¹. The Activity result was “Non-Toxic” in [12]; 2.85% in [15]; 15.39% in data set [16]; 1.6% in data set [17]; 2% in data set [18]; “Dose-dependent effect” in data set [19]. Besides, the Activity entry in data set [20] is “Dose-dependent effect”; in data set [21], 0.5%; in [22] it was 0.4%; in [23] it was “Dose-dependent effect”; in [24], 12.5%; in data set [25], 29.2%. Moreover, the outcome in data set [13] and in data set [14] was Active.

With `COc1ccc(CC(=O)OCCCNC(=O)CCCCC2CCSS2)cc1OC` (centres undefined), the solubility in data set [1] came out at 110 µg/mL (≈ 249 µM). Further, the “fold change (FC)” value in [2] is 15.23%; in data set [3], 35.89%; in [4], 60.98%. Besides, in data set [26], the Stabilty entry is “Unstable”. Also, the half-life in data set [10] is 37.2 min. Moreover, in data set [11], the K is 1.146 h⁻¹. Further, in data set [12], the Activity result is on record as “Non-Toxic”. The result in data set [13] and in data set [14] was Active.

Compound `O=C(CCCCC1CCSS1)NCCCNC(=O)Cc1ccc(O)c(O)c1` (centres undefined) gave a solubility in [1] of 235 µg/mL (≈ 570 µM). For the same compound, the “fold change (FC)” value is recorded as 15.27% in data set [2]; 47.45% in [3]; 65.48% in data set [4]; 5.6% in data set [5]; 30.4% in data set [6]; 56.3% in [7]. The “fold change (FC)” value is listed as 70% in data set [8] and 90.2% in [9]. In addition, in data set [10], the half-life is 553 min. In [11], the K was determined as 0.08 h⁻¹. For the same compound, the Activity result in data set [12] was “Non-Toxic”; in data set [15], 3.88%; in data set [16] it was 13.72%; in [17], 1.23%; in data set [18], 26.5%; in data set [19] it was “Dose-dependent effect”. The Activity result was “Dose-dependent effect” in [20]; 0.5% in data set [21]; 0.4% in [22]; “Dose-dependent effect” in [23]; 79.2% in data set [27]. The result in [13] and in data set [14] was Active.
